CHOP inh – blocks CHOP induction under ER stress; inhibition, % at 10 µM; AID 2732; CHO-K1 CHOP-promoter luciferase, tunicamycin-induced, 15-18 h; actives 3.8% (n = 220,000);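 active means compounds that reduced the stress-induced luciferase reporter signal by more than about 70% of percent inhibition, limit read from the data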;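 further: 0% = tunicamycin plus vehicle and 100% = wells without tunicamycin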
UPR CHOP act – apoptotic UPR (CHOP) activation. AID 449763. activation, % at 10 µM. actives 0.34% (n = 330,000). CHO-CHOP luciferase reporter, luminescence; percent of tunicamycin response over DMSO baseline;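 active means at 10 µM dose, activation of 40% or more, normalized to positive control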;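 further: 100% = tunicamycin at 10 µg/mL and 0% = DMSO alone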
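System: CHO CHOP reporter cells. Amount: 500 cells per well. Buffer or medium: F12 medium, 10% FBS. Compound dosing: one dose, 10 µM in 0.5% DMSO. Incubation: 6 h compound exposure at 37 °C after overnight seeding. Technique: Steady-Glo luciferase luminescence. Benchmarks: tunicamycin and DMSO controls.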
XBP1 UPR activ – adaptive UPR (XBP1) activation. CHO-XBP1 luciferase reporter, IRE1-XBP1 UPR activation, luminescence; percent of tunicamycin response, DMSO as zero. actives 0.33% (n = 330,000). activation, % at 20 µM. AID 463104;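 active means versus positive control, 20 µM dose yields 30% or more activation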;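 further: 100% = tunicamycin at 10 µg/mL and 0% = DMSO only wells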
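Material – CHO cell line with stable XBP1 luciferase reporter · Buffer or medium – F12 plus 10% FBS · Compound – single point, 20 µM final compound, 1% DMSO · Schedule – 16-18 h cell attachment at 37 °C, then 6 h compound exposure · Signal – Steady-Glo luminescence read · Benchmarks – high control tunicamycin 10 µg/mL final, low control DMSO vehicle only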
V-ATPase pHluor – yeast V-ATPase proton transport regulation by pHLuorin; S. cerevisiae, pHLuorin cytosolic pH fluorescence; response, % at 10 µM; actives 0.37% (n = 350,000); AID 504577; in the data active means response mostly above about 7.3%, no sharp cut-off; inactive means mostly below about 5.4%; further: actives read high
TbMetRS inhib – Trypanosoma brucei MetRS inhibition; purified T. brucei MetRS, ATP depletion, Kinase-Glo luminescence; inhibition, % at 11.9 µM; actives 0.4% (n = 360,000); AID 624268;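 active means inhibition above a per-plate cutoff of the control wells' mean inhibition plus 3 SD, cut at about 5.5% in these data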;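 further: 0% = DMSO wells median and 100% = median of wells with control inhibitor compound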
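Material: parasite MetRS enzyme / Replication: singlicate, one well per compound / Signal: luminescence of leftover ATP / Schedule: 2 h aminoacylation at 25 °C after 15 min preincubation / Medium: HEPES-MgCl2-KCl buffer plus DTT, spermine, BSA, pyrophosphatase / Doses: 11.9 µM single point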
UPR XBP1 confirm – confirmation of adaptive unfolded protein response (XBP1) activators; shares compounds with XBP1 UPR activ; CHO-XBP1 IRE1-XBP1 luciferase reporter, luminescence; activation, % at 20 µM; actives 63% (n = 1,000); AID 485299;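 active means reporter signal at least 30% of the positive control's activation in two or more of four replicate wells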;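 further: plate controls were DMSO negative control for no effect and tunicamycin 10 µg/mL positive control for full effect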
V-ATPase pH SP – regulators of yeast V-ATPase proton transport | response, % at 10 µM | shares compounds with V-ATPase pHluor | S. cerevisiae pHLuorin cytosolic pH | AID 602197 | actives 2% (n = 980); in the data active means response above about 24%;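 further: plate controls were vehicle wells for no effect and positive control wells for full effect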
* = called active by the depositor; . = no result given. The sample as a whole holds a higher share of hits than the screen did.

SMILES	CHOP inh	UPR CHOP act	XBP1 UPR activ	V-ATPase pHluor	TbMetRS inhib	UPR XBP1 confirm	others
CN(C)CCCN(C(=O)c1ccc(S(=O)(=O)N2CCc3ccccc3C2)cc1)c1nc2ccc(F)cc2s1	.	24	31*	0	0	71*
CCC1C(=O)CC(c2ccccc2)NC1c1ccccc1 (stereo not drawn)	18	-1	0	0	0	.
Nc1nc(Nc2ccccc2)nc(NC2CCCCC2)c1[N+](=O)[O-]	.	3	43*	-1	-1	35*
CC1(C(=O)Nc2ccc3c(c2)OCCO3)CN(S(C)(=O)=O)CC(=O)N1CCc1ccccc1F (stereo not drawn)	.	.	.	.	-1	.
CC(=O)c1cnn(-c2ccc(Cl)cc2)c1C	-6	1	4	0	-1	.	V-ATPase pH SP=0
Cc1ccc(NC2=C(Cl)C(=O)OC2OC(C)C)c(C)c1 (stereo not drawn)	15	2	36*	0	-1	0
C/C(=N\NC(=O)c1ccccc1Cl)c1ccccn1	.	21	7	-2	0	.
Cc1cc(N2O[C@]34C=C[C@]25C[C@@H](O)CC[C@]5(C)C3CC[C@]2(C)[C@@H]([C@H](C)/C=C/[C@H](C)C(C)C)CC[C@H]24)no1 (stereo partly drawn)	.	3	41*	-3	1	-1
O=C(CSc1nc(C2CC2)nc2ccccc12)N1CCc2ccccc21	.	.	.	1	0	.
CN1CC(c2ccccn2)C2(SC(=S)N(Cc3ccccc3)C2=O)C12C(=O)Nc1ccccc12 (stereo not drawn)	53	1	-1	-2	0	.
CC1([N+](=O)[O-])COC(c2cccc3ccccc23)OC1 (stereo not drawn)	.	.	.	.	0	.
O=C(Nc1ccc([N+](=O)[O-])cc1)C(Cc1ccccc1)N1C(=O)c2cccc3cccc(c23)C1=O (stereo not drawn)	-33	24	42*	-1	0	46*
CC(=O)Nc1ccc(-c2cc(-c3ccc(NC(C)=O)cc3)nc(-c3ccccc3)n2)cc1	22	3	46*	0	0	3
COc1cc(OC)nc(Nc2nc(CN)cs2)n1	.	.	.	.	0	.
CCOC(=O)Cn1c(C(C)=O)nc2ccccc21	21	-1	-1	2	-1	.	V-ATPase pH SP=-3
C#CCOCCOCCOCCNc1nc(N2CCN(C(=O)[C@H](CCCCN)n3cc(CN)nn3)CC2)nc(N2CCN(C(=O)[C@H](CCCN=C(N)N)n3cc(C(N)[C@H](C)CC)nn3)CC2)n1 (stereo partly drawn)	.	0	6	-2	0	.
O=C(CN1CCN(c2ccccc2O)CC1)Nc1ccc([N+](=O)[O-])cc1Br	16	3	-2	1	-1	.
Cc1ccc(S(=O)(=O)Cc2cc(F)c([N+](=O)[O-])cc2[N+](=O)[O-])cc1	.	10	33*	2	0	41*
CC(C)CCOc1ccc(-c2c(=O)n(OCc3ccc([N+](=O)[O-])cc3)c3ccccc3[n+]2[O-])cc1	1	16	41*	0	-1	6
COC(=O)[C@@]1(C(C)C)N=C(c2cc(OC)c(OC)c(OC)c2)[C@]2(O1)C(=O)Nc1ccccc12	.	.	.	.	0	.
c1ccc(Oc2c3ccccc3nc3ccccc23)cc1	-29	6	63*	.	.	67*
N#CC1(Nc2cccc(Cl)c2)CCCC1	.	.	.	-1	0	.
CCCNC(=O)c1ccc2c(=O)c(O)c(-c3ccc(OC)cc3)[nH]c2c1	39	3	63*	-4	0	56*
COc1ccc(-c2nn(C)c(=O)c3ccccc23)cc1NC(=O)Cn1nc(C)c2ccccc2c1=O	40	0	56*	9.9*	-1	82*	V-ATPase pH SP=0
COC(=O)c1c(NC(=O)c2nc3ccccc3s2)sc2c1CC(C)(C)NC2(C)C	67	26	41*	-1	-1	48*
SMILES	CHOP inh	UPR CHOP act	XBP1 UPR activ	V-ATPase pHluor	TbMetRS inhib	UPR XBP1 confirm	others
c1ccc2c(c1)N1CCCN=C1N2CCN1CCCCC1	-4	-3	-2	1	0	.
COc1ccc(-n2c(C)nc3c(cnn3-c3ccc(C)cc3)c2=O)cc1	46	2	0	3	-1	.
O=C(Nc1ccncc1)c1cc(-c2ccccc2)nc2ccccc12	.	.	.	0	0	.
Cc1cc(C)c2sc(N(CCCN(C)C)C(=O)c3ccc(S(=O)(=O)N4CCCc5ccccc54)cc3)nc2c1	.	8	31*	6	-1	54*
COc1ccc(C)cc1NCc1cc(=O)oc2cc(-c3ccccc3)c(O)cc12	93*	1	53*	3	1	10
COc1ccc(N2CCN(Cc3nc(N)nc(Nc4ccc(C)c(Cl)c4)n3)CC2)cc1	60	0	33*	-2	-1	62*
Oc1ccc2ccccc2c1C=Nc1ccccc1-c1nc2ccccc2[nH]1	73*	26	37*	-2	0	5
C=CCn1c(SCC(=O)NCC2CCCO2)nc2scc(-c3ccco3)c2c1=O (stereo not drawn)	41	2	0	2	0	.
CC1C(=O)Nc2ccc(S(=O)(=O)N3CCCCCC3)cc21 (stereo not drawn)	.	0	-2	-2	0	.
Clc1ccc(-c2ccc(-c3nn4c(-c5ccco5)nnc4s3)o2)cc1	.	3	91*	-1	-1	8
CCOC(=O)N1CCC(Nc2c(NCCCN(C)Cc3ccccc3)c(=O)c2=O)CC1	14	-1	1	-2	-1	.
O=C(NC1=NCCS1)c1cccc(F)c1	.	7	4	-2	0	.	V-ATPase pH SP=-2
CSc1ccc(/C=C(/Sc2nnc(-c3ccccc3)o2)C(=O)O)cc1	32	0	-5	0	1	.	V-ATPase pH SP=-34
Cc1ccnc(N/C=C(\C#N)c2nc(-c3cccc(Br)c3)cs2)c1	44	3	91*	0	0	94*
CC(=O)c1cccc(Nc2nc(-c3cccc([N+](=O)[O-])c3)cs2)c1	55	5	43*	0	0	32*
CCC(Sc1nc2ncccc2[nH]1)C(=O)NCCc1ccccc1 (stereo not drawn)	.	-2	1	2	3	.
COc1ccc(/C=C/C(=O)NC(=S)NCCc2ccc(OC)c(OC)c2)cc1	88*	-1	69*	3	0	1
O=C1NC(=S)N/C1=C\C=C\c1ccccc1	12	0	39*	3	0	5
CN(C)CCCN(C(=O)c1cc(-c2cccs2)nc2ccccc12)c1nc2ccc(F)cc2s1	.	5	33*	-2	-1	40*
COc1ccc(-c2c/c(=N\c3nc(-c4ccccc4)c(C)s3)c3ccccc3o2)cc1O	.	7	34*	-1	-1	39*
C=CCN1C(=O)/C(=C2/Sc3ccc(OC)cc3N2C)SC1=Nc1cccc(O)c1	-3	17	48*	2	0	81*
